Data set [1] is described as follows: folding enthalpy; higher = less favourable; fluorescence melt of hairpins on a sequencing array, two-state fit. As to conditions: sodium 0.088 M. The method, boiled down: (§1)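 To match UV melts, fitted temperatures were raised by 9.35 °C. These fits were bootstrapped two-state models that gave melting temperature and folding enthalpy, combined by inverse variance over four replicates. The input was normalised Cy3 fluorescence of library hairpins with annealed Cy3 and quencher oligos on a sequenced MiSeq flow cell, imaged in 50 mM Na-HEPES pH 8.0, 25 mM NaCl in 2.5 °C steps up to 60 °C.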

Data set [2] in a line: melting temperature; fluorescence melt of hairpins on a sequencing array, two-state fit, raised by 9.35 °C to match UV melts. Particulars: sodium 0.088 M. The method, boiled down: as §1

Regarding GAGAATGGAAACATTCCC (.(((((....))))).), in data set [1], the folding enthalpy was -19.6 kcal/mol. Moreover, in data set [2], the Tm stood at 31.2 °C.
The like results for GAAGAACGAAAGTTTTC (((.(((....)))))) were, in that order, -12.6 kcal/mol and 24.9 °C.
The like results for GATCGGCCCTCCGATC ((((((....)))))) were, in that order, -39.9 kcal/mol and 56.7 °C.
The like results for GCGTAGCGAAAGCTAGGC ((.((((....)))).)) were, in that order, -20.9 kcal/mol and 59.6 °C.
With GCTTCTGGAAACAAAAGC ((((.((....)).)))), the folding enthalpy in data set [1] was -13.1 kcal/mol. Also, the Tm in data set [2] came to 28.8 °C.
Take CTGGGGAAACCCAG (((((....))))): the folding enthalpy in data set [1] was -25.4 kcal/mol. Moreover, the Tm in data set [2] was 53.5 °C.
The like results for GAAGGCCCGAAAGGGTTC (((..(((....)))))) were, in that order, -17.4 kcal/mol and 25.5 °C.
In the case of GGGAGACGAAAGTCGCCC (((.(((....))).))), the folding enthalpy in data set [1] is -33 kcal/mol. The Tm in data set [2] worked out at 66 °C.
Turning to GGTTTCGAAAGAAAGACC ((((((....)))..))), the folding enthalpy in data set [1] was -14.4 kcal/mol. The Tm in data set [2] was found to be 30.1 °C.
For GTCTCGACGAAAGTCGAC (((..(((....)))))), the folding enthalpy in data set [1] was -8.21 kcal/mol. Besides, the Tm in data set [2] stood at 35.1 °C.
The like results for GGTAACGGAAACGTCACC (((.(((....))).))) were, in that order, -32 kcal/mol and 42.8 °C.
On to GTACGTGGAAACATGTGC (.((.((....)).)).), for which, in data set [1], the folding enthalpy was -24.4 kcal/mol. The Tm in data set [2] came to 36.5 °C.
As to GCGAAGTCGAAAGACCGC (((..(((....)))))), in data set [1], the folding enthalpy was -26.9 kcal/mol. Also, the Tm in data set [2] was 52.5 °C.
GTCCAGCCGAAAGGCGAC (((..(((....)))))): the folding enthalpy in data set [1] is -9.75 kcal/mol. Moreover, the Tm in data set [2] came out at 40.6 °C.
The like results for GCTCTCGAAAGAGGAAGC ((((((....)))..))) were, in that order, -18.8 kcal/mol and 38.4 °C.
The like results for GTCACACCGAAAGGTGAC (((..(((....)))))) were, in that order, -10.9 kcal/mol and 41.1 °C.
The like results for TACGTGAAAACGTA (((((....))))) were, in that order, -16.8 kcal/mol and 43.5 °C.
In the case of CGTTTGAAAAAACG (((((....))))), the folding enthalpy in data set [1] was -21.2 kcal/mol. Besides, the Tm in data set [2] was 47.3 °C.
The like results for GATCGGTACCCGATC ((((((...)))))) were, in that order, -39.3 kcal/mol and 57.2 °C.
With GAAGGAGCGAAAGCTTTC (((..(((....)))))), the folding enthalpy in data set [1] is -9.13 kcal/mol. In data set [2], the Tm was 28.4 °C.
The like results for GTCTAGGGAAACCCAGAC ((((.((....)).)))) were, in that order, -30.1 kcal/mol and 40.9 °C.
The like results for GAGTAAGGAAACTTGCTC (((.(((....))).))) were, in that order, -27.8 kcal/mol and 40.3 °C.
GATTTCGCGAAAGCGATC (((..(((....)))))): in data set [1], the folding enthalpy was -5.88 kcal/mol. In addition, in data set [2], the Tm stood at 17.8 °C.
For GATCTAGGAAACCAGATC (((((.(....).))))), the folding enthalpy in data set [1] is -25.3 kcal/mol. In addition, the Tm in data set [2] came out at 34.6 °C.
In the case of GACATGCGAAAGCAGGTC (((.(((....))).))), the folding enthalpy in data set [1] was -29.8 kcal/mol. Further, in data set [2], the Tm was determined as 65.7 °C.
The like results for GCGTGGGTACGC ((((....)))) were, in that order, -23.9 kcal/mol and 53.9 °C.
Consider GATCAGGCTACTGATC ((((((....)))))), for which, in data set [1], the folding enthalpy is -43.8 kcal/mol. Besides, the Tm in data set [2] turned out to be 57.4 °C.
Turning to GCCAAGCGAAAGCCTTGC ((.(.((....)).).)), the folding enthalpy in data set [1] is -13.6 kcal/mol. In addition, in data set [2], the Tm worked out at 33.9 °C.
With GCTGGCGCGAAAGCGAGC (((..(((....)))))), the folding enthalpy in data set [1] was -9.37 kcal/mol. In data set [2], the Tm worked out at 55.6 °C.
On to GTAAATCGAAAGATGTAC (((.(((....))).))), for which, in data set [1], the folding enthalpy was -23.1 kcal/mol. The Tm in data set [2] amounted to 34.4 °C.
The like results for GCTCTGCGAAAGCAAAGC (((.(((....))).))) were, in that order, -29.9 kcal/mol and 46.1 °C.

Source of the values: the array DNA melting data of Ke et al. (doi:10.1101/2024.01.08.574731).
